Data on 18 compounds can be found in ChEMBL document CHEMBL1125140, “Synthesis and in vivo antitumor activity of 2-amino-9H-purine-6-sulfenamide, -sulfinamide, and -sulfonamide and related purine ribonucleosides” (1990).

Holding throughout (type): functional, Mus musculus
Experiment [1] deals with L1210. The experiment can be described thus: Post inoculation lifespan was determined in L1210 Inoculated mice at a dose of 8.1 mg/Kg after a single treatment. The method, boiled down:
(§1)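 BDF1 female mice (~18 g) received 1 × 10⁶ L1210 cells ip on day 0, then one ip bolus at 24 h in 0.01 mL/g (dose = 10 × solubility in mg/mL; water, or Me₂SO if insoluble). Controls got 0.9% NaCl. Six mice per treatment group. %T/C = mean life span of treated / mean life span of controls × 100. Deaths assigned to leukemia or toxicity from timing and necropsy.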

Experiment [2] relates to L1210. In words: Percentage of L1210 cells killed was determined in L1210 Inoculated mice at a dose of 8.1 mg/kg after a single treatment. The method, boiled down: (§2)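 BDF1 female mice (~18 g) inoculated ip on day 0 with 1 × 10⁶ L1210 leukemia cells. Single ip bolus 24 h later, prepared just before use and given in 0.01 mL/g body weight (mg/kg dose = 10 × solubility in mg/mL; water, or Me₂SO if insoluble). Six mice per group. Percent of viable leukemia cells killed estimated from inoculum size versus life span data.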

The test system of experiment [3] is L1210. The experiment can be described thus: Post inoculation lifespan was determined in L1210 Inoculated mice at a dose of 22 mg/Kg after a single treatment. The method, boiled down:
as §1

The test system of experiment [4] is L1210. In words: Percentage of L1210 cells killed was determined in L1210 Inoculated mice at a dose of 22 mg/kg after a single treatment. The method, boiled down:
as §2

The subject of experiment [5] is L1210. In words: Percentage of L1210 cells killed was determined in L1210 Inoculated mice at a dose of 480 mg/kg after a single treatment. The method, boiled down:
as §2

For experiment [6], the system named is L1210. The experiment can be described thus: Post inoculation lifespan was determined in L1210 Inoculated mice at a dose of 480 mg/Kg after a single treatment. The method, boiled down:
as §1

Experiment [7] deals with L1210. The experiment can be described thus: Post inoculation lifespan was determined in L1210 Inoculated mice at a dose of 37 mg/Kg after a single treatment. A digest of the protocol: as §1
For experiment [8], the system named is L1210. In words: Percentage of L1210 cells killed was determined in L1210 Inoculated mice at a dose of 37 mg/kg after a single treatment. The method, boiled down:
as §2

For experiment [9], the system named is L1210. In words: Post inoculation lifespan was determined in L1210 Inoculated mice at a dose of 104 mg/Kg. A digest of the protocol: as §1
Experiment [10] deals with L1210. In words: Percentage of L1210 cells killed was determined in L1210 Inoculated mice at a dose of 104 mg/kg after a single treatment. A digest of the protocol: as §2
The test system of experiment [11] is L1210. The experiment can be described thus: Percentage of L1210 cells killed was determined in L1210 Inoculated mice at a dose of 173 mg/kg after a single treatment. The method, boiled down: as §2
Experiment [12] relates to L1210. In words: Post inoculation lifespan was determined in L1210 Inoculated mice at a dose of 173 mg/Kg after a single treatment. A digest of the protocol: as §1
In experiment [13] the test system is L1210. In words: Post inoculation lifespan was determined in L1210 Inoculated mice at a dose of 62 mg/Kg. A digest of the protocol: as §1
The test system of experiment [14] is L1210. The experiment can be described thus: Percentage of L1210 cells killed was determined in L1210 Inoculated mice at a dose of 62 mg/kg after a single treatment. A digest of the protocol: as §2
The test system of experiment [15] is L1210. The experiment can be described thus: Post inoculation lifespan was determined in L1210 Inoculated mice at a dose of 62 mg/Kg after a single treatment. The method, boiled down: as §1
The subject of experiment [16] is L1210. In words: Post inoculation lifespan was determined in L1210 Inoculated mice at a dose of 13 mg/Kg after a single treatment. The method, boiled down: as §1
Experiment [17] has as its system L1210. In words: Percentage of L1210 cells killed was determined in L1210 Inoculated mice at a dose of 13 mg/kg after a single treatment. A digest of the protocol:
as §2

The subject of experiment [18] is L1210. In words: Post inoculation lifespan was determined in L1210 Inoculated mice at a dose of 104 mg/Kg after a single treatment. The method, boiled down: as §1

Structures are written as SMILES.

The term T/C denotes the ratio of treated to control.

For the compound `Nc1nc(=S)c2ncn([C@@H]3O[C@H](CO)[C@@H](O)[C@H]3O)c2[nH]1` [THIOGUANOSINE], the T/C in the experiment with L1210 [1] is reported as 147%. Besides, the Activity in the experiment on L1210 [2] is 98.41%.
`Nc1nc(S(N)(=O)=O)c2[nH]cnc2n1`: the T/C with L1210 [3] stood at 103%. The compound also registered an Activity in the experiment on L1210 [4] of 20.78%.
In the experiment with L1210 [5], `NSc1ncnc2c1ncn2C1O[C@H](CO)[C@@H](O)[C@H]1O` (stereo partly specified) yielded an Activity of 97.82%. This compound also gave a T/C with L1210 [6] of 149%.
Regarding `C[C@H]1OC(n2cnc3c(S)nc(N)nc32)[C@H](O)[C@@H]1O` (stereo partly specified), the T/C in the experiment with L1210 [7] is 169%. In addition, the Activity in the experiment with L1210 [8] was found to be 99.82%.
With `NS(=O)(=O)c1[nH]cnc2ncnc1-2`, the T/C in the experiment on L1210 [9] is on record as 134%. In the experiment with L1210 [10], this compound had an Activity of 95.48%.
In turn, `NS(=O)(=O)c1ncnc2c1ncn2[C@@H]1O[C@H](CO)[C@@H](O)[C@H]1O` gave an Activity in the experiment on L1210 [11] of 98.36%. The compound also showed a T/C with L1210 [12] of 147%.
The compound `C[C@H]1OC(n2cnc3c(S(N)(=O)=O)nc(N)nc32)[C@H](O)[C@@H]1O` (stereo partly specified) displayed an Activity with L1210 [5] of 94.38%. In the experiment on L1210 [6], this compound had a T/C of 130%.
`NSc1nc(N)nc2c1ncn2C1O[C@H](CO)[C@@H](O)[C@H]1O` (stereo partly specified): the T/C with L1210 [3] was 170%. For the same compound, the Activity with L1210 [4] is listed as 99.84%.
Take `CC(=O)OC[C@H]1O[C@@H](n2cnc3c([S+](N)[O-])nc(N)nc32)[C@H](OC(C)=O)[C@@H]1OC(C)=O` (stereo partly specified): the T/C in the experiment on L1210 [3] came to 99%. In the experiment with L1210 [4], the Activity turned out to be 0%.
On the same counts, the results for `Nc1nc([S+](N)[O-])c2[nH]cnc2n1` (stereo unspecified) are 113% and 67.94%.
Compound `O=S(=O)(F)c1[nH]cnc2ncnc1-2` returned a T/C in the experiment with L1210 [13] of 115%. The compound further displayed an Activity with L1210 [14] of 73.54%.
For `N[S+]([O-])c1ncnc2c1ncn2C1O[C@H](CO)[C@@H](O)[C@H]1O` (stereo partly specified), in the experiment with L1210 [15], the T/C is recorded as 114%. The compound further registered an Activity with L1210 [14] of 70.87%.
On the same counts, the results for `Nc1nc(S(N)(=O)=O)c2ncn(C3O[C@H](CO)[C@@H](O)[C@H]3O)c2n1` (stereo partly specified) are 128% and 92.4%.
`C[C@H]1OC(n2cnc3c(SN)nc(N)nc32)[C@H](O)[C@@H]1O` (stereo partly specified): the T/C with L1210 [16] was found to be 136%. The Activity in the experiment with L1210 [17] stood at 95.9%.
In the experiment with L1210 [11], `Nc1nc([S+](N)[O-])c2ncn(C3O[C@H](CO)[C@@H](O)[C@H]3O)c2n1` (stereo partly specified) returned an Activity of 99.8%. In the experiment with L1210 [12], this compound displayed a T/C of 167%.
As for `NSc1[nH]c(N)nc2ncnc1-2`, the T/C in the experiment with L1210 [7] came to 159%. Moreover, the Activity with L1210 [8] stood at 99.04%.
For the compound `OC[C@H]1O[C@@H](n2cnc3c(S)ncnc32)[C@H](O)[C@@H]1O` [THIOINOSINE], the Activity with L1210 [11] turned out to be 98.36%. In the experiment with L1210 [12], the T/C came out at 150%.
With `C[C@H]1OC(n2cnc3c([S+](N)[O-])nc(N)nc32)[C@H](O)[C@@H]1O` (stereo partly specified), the T/C with L1210 [18] was 172%. Also, the Activity with L1210 [10] is 99.87%.
